# Reference: ChEMBL document CHEMBL2385063, “Identification of 2-(2-(1-naphthoyl)-8-fluoro-3,4-dihydro-1H-pyrido[4,3-b]indol-5(2H)-yl)acetic acid (setipiprant/ACT-129968), a potent, selective, and orally bioavailable chemoattractant receptor-homologous molecule expressed on Th2 cells (CRTH2) antagonist” (J Med Chem, 2013)
# The source made the active and inactive calls. No cut-off for these calls is given here.
# What was measured:
# [1] = Volume of distribution at steady state in Wistar rat at 1 mg/kg, iv and 10 mg/kg, po; format: ADME, organism-based; details: in vivo, read-out: Vdss
# Method in brief: (§1)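 Male Wistar rats, three animals per experiment, were dosed intravenously and orally with compound given as solutions.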
# [2] = Oral bioavailability in Wistar rat at 10 mg/kg; format: ADME, organism-based; details: in vivo
# Method in brief: (§2)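 Male Wistar rats, three animals per experiment, given iv (0.2, 1 or 2 mg/kg) and po (2 or 10 mg/kg) doses as solutions; AUC0-last, plasma clearance, half-life and oral bioavailability derived.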
# [3] = Plasma clearance in Wistar rat at 1 mg/kg, iv and 10 mg/kg, po; format: ADME, organism-based; method in brief: as §2
# [4] = Solubility of the compound in water at pH 3.9; format: physicochemical
# Method in brief: (§3)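 Compound was stirred in water, 60 mM citrate buffer pH 4 or 70 mM phosphate buffer pH 7 at 300 rpm, 25 °C, for 24 h. The mixture was filtered, and the filtrate concentration was measured by HPLC-UV at 250 nm against a calibration curve.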
# Rattus norvegicus [5] = experiment: AUC(0 to last) in Wistar rat at 1 mg/kg, iv and 10 mg/kg, po; format: ADME, organism-based, Plasma; details: in vivo; method in brief: as §2
# [6] = Solubility of the compound in water; format: physicochemical; method in brief: as §3
# [7] = biological target: T1, Chemoattractant receptor-homologous molecule expressed on Th2 cells (Cavia porcellus) (UniProt Q56D28); experiment: Partial agonist activity at guinea pig CRTH2 receptor assessed as calcium flux by cell-based FLIPR assay; format: functional
# T1 sequence (whole entry): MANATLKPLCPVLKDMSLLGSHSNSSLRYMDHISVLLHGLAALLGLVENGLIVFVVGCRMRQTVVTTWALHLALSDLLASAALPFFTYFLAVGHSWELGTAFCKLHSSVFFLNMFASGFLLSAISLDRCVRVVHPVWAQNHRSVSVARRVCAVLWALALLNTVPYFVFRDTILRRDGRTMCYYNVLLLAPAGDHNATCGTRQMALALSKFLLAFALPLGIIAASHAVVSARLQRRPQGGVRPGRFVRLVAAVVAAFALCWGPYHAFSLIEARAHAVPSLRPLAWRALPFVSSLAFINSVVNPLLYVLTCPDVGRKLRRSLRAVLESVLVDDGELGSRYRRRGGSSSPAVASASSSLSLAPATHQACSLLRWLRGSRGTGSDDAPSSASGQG
# [8] = biological target: T2, Prostaglandin D2 receptor 2 (Mus musculus) (UniProt Q9Z2J6); experiment: Partial agonist activity at mouse CRTH2 receptor assessed as calcium flux by cell-based FLIPR assay; format: functional
# T2 sequence (whole entry): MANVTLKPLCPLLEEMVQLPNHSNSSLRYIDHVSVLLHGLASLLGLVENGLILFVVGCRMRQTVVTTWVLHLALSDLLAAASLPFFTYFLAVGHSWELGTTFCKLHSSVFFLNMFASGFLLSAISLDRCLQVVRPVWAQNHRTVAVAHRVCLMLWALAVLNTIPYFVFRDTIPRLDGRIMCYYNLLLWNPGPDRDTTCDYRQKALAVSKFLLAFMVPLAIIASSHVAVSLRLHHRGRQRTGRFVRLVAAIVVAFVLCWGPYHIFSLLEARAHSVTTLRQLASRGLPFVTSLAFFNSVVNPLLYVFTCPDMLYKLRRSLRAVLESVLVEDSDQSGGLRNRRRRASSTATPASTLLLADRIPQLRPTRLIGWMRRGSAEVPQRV
# [9] = Plasma clearance in Wistar rat at 2 mg/kg, iv and 10 mg/kg, po; format: ADME, organism-based; method in brief: as §2
# [10] = Oral bioavailability in beagle dog at 10 mg/kg; format: ADME, organism-based, Canis lupus familiaris; details: in vivo
# Method in brief: (§4)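 Male Beagle dogs, three per experiment, dosed orally at 10 mg/kg (with a 1 mg/kg iv arm) as solutions containing 10% propylene glycol; AUC0-last and oral bioavailability derived.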
# [11] = Half life in Wistar rat at 2 mg/kg, iv and 10 mg/kg, po; format: ADME, organism-based; details: in vivo; method in brief: as §2
# [12] = Volume of distribution at steady state in Wistar rat at 2 mg/kg, iv and 10 mg/kg, po; format: ADME, organism-based; details: in vivo, read-out: Vdss; method in brief: as §1
# [13] = Solubility of the compound in water at pH 4.3; format: physicochemical; method in brief: as §3
# [14] = Clearance in beagle dog at 1 mg/kg, iv; format: ADME, organism-based, Canis lupus familiaris; set-up: dose 1 mg/kg, route intravenous; details: in vivo
# Method in brief: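 Male Beagle dogs, three per experiment, given 1 mg/kg iv as a solution in 10% propylene glycol; plasma clearance determined.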
# Rattus norvegicus [15] = experiment: AUC(0 to last) in Wistar rat at 2 mg/kg, iv and 10 mg/kg, po; format: ADME, organism-based, Plasma; details: in vivo; method in brief: as §2
# Canis familiaris = experiment: AUC (0 to last) in beagle dog at 10 mg/kg, po; format: ADME, organism-based, Canis lupus familiaris, Plasma; set-up: time 0 - last, dose 10 mg/kg, route oral; details: in vivo; method in brief: as §4
# [16] = Solubility of the compound in water at pH 3.8; format: physicochemical; method in brief: as §3
# [17] = Oral bioavailability in Wistar rat at 2 mg/kg; format: ADME, organism-based; details: in vivo; method in brief: as §2
# [18] = Plasma clearance in Wistar rat at 0.2 mg/kg, iv and 2 mg/kg, po; format: ADME, organism-based; method in brief: as §2
# Rattus norvegicus [19] = experiment: AUC(0 to last) in Wistar rat at 0.2 mg/kg, iv and 2 mg/kg, po; format: ADME, organism-based, Plasma; details: in vivo; method in brief: as §2
# [20] = Volume of distribution at steady state in Wistar rat at 0.2 mg/kg, iv and 2 mg/kg, po; format: ADME, organism-based; details: in vivo, read-out: Vdss; method in brief: as §1
# [21] = Half life in Wistar rat at 0.2 mg/kg, iv and 2 mg/kg, po; format: ADME, organism-based; details: in vivo; method in brief: as §2
# CYP3A4 = CYP3A4 (Homo sapiens, UniProt P08684); experiment: Inhibition of CYP3A4 in human liver microsomes assessed as midazolam-1'-hydroxylation by LC-MS/MS analysis; format: ADME, Microsome; details: human, liver microsomes, probe midazolam (1'-hydroxylation)
# CYP2D6 = CYP2D6 (Homo sapiens, UniProt P10635); experiment: Inhibition of CYP2D6 in human liver microsomes assessed as dextromethorphan O-demethylation by LC-MS/MS analysis; format: ADME, Microsome; details: human, liver microsomes, probe dextromethorphan (O-demethylation)
# [22] = Solubility of the compound in water at pH 4.9; format: physicochemical
# Method in brief: (§5)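 Compound stirred in 200 μL water at 300 rpm, 25 °C, for 24 h. The biphasic mixture was vacuum-filtered. Filtrate concentration was measured by reversed-phase HPLC with UV detection at 250 nm and quantified from peak area against a calibration curve.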
# [23] = Solubility of the compound in water at pH 5.7; format: physicochemical; method in brief: as §5
# Sequence of CYP2D6 (P10635 whole entry): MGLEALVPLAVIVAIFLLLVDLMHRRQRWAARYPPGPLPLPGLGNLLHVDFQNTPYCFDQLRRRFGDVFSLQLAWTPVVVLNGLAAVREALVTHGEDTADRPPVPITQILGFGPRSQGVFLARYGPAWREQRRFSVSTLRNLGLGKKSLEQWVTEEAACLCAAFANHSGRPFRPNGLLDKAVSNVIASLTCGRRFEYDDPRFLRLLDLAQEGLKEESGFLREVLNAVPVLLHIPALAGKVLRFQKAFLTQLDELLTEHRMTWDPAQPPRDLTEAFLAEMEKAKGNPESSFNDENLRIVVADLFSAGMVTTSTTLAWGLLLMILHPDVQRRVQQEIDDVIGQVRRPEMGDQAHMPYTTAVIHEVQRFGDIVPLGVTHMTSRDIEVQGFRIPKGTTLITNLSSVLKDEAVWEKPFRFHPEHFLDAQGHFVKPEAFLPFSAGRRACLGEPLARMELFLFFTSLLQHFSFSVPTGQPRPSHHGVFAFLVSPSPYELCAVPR
# Sequence of CYP3A4 (P08684 whole entry): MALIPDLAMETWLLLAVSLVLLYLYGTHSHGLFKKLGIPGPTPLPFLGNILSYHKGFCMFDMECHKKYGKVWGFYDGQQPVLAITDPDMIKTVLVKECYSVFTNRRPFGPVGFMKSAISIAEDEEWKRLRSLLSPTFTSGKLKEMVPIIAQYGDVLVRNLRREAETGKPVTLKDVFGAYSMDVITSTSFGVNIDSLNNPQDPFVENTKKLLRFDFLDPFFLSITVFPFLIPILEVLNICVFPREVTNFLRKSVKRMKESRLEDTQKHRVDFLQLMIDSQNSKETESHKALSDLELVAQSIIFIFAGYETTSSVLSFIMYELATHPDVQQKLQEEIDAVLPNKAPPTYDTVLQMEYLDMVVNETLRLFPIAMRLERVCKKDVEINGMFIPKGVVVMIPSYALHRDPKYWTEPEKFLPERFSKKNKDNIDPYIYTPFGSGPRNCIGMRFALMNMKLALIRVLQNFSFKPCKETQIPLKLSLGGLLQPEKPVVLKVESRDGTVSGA
structure (smiles),measurement,setting,value
O=C(O)Cn1c2c(c3cc(F)ccc31)CN(C(=O)c1cccs1)CC2,Vd,[1],0.4 L/kg
same,bioavailability,[2],5%
same,clearance,[3],36 mL/min/kg
same,solubility,[4],50 µg/mL
same,AUClast,Rattus norvegicus [5],244 ng·h/mL
O=C(O)Cn1c2c(c3ccccc31)CN(C(=O)c1cccc3ccccc13)CC2,Vd,[1],0.4 L/kg
same,solubility,[6],335 µg/mL
same,bioavailability,[2],36%
same,clearance,[3],1.1 mL/min/kg
same,Activity,[7],Active
same,Activity,[8],Active
same,AUClast,Rattus norvegicus [5],57300 ng·h/mL
O=C(O)Cn1c2c(c3cc(F)ccc31)CN(C(=O)c1cccc3ccccc13)CC2 [SETIPIPRANT],clearance,[9],1.3 mL/min/kg
same,bioavailability,[10],55%
same,half-life,[11],360 min
same,bioavailability,[2],44%
same,Activity,[7],Active
same,Vd,[12],0.4 L/kg
same,solubility,[13],50 µg/mL
same,Activity,[8],Active
same,clearance,[14],1.3 mL/min/kg
same,AUClast,Rattus norvegicus [15],58500 ng·h/mL
same,AUClast,Canis familiaris,91100 ng·h/mL
O=C(O)Cn1c2c(c3ccccc31)CN(C(=O)c1cccc(Cl)c1)CC2,solubility,[16],110 µg/mL
O=C(O)Cn1c2c(c3cc(F)ccc31)CN(C(=O)Cc1c[nH]c3ccccc13)CC2,solubility,[16],45 µg/mL
same,bioavailability,[17],2%
same,clearance,[18],11 mL/min/kg
same,AUClast,Rattus norvegicus [19],62 ng·h/mL
same,Vd,[20],0.4 L/kg
same,half-life,[21],72 min
O=C(O)Cn1c2c(c3ccccc31)CN(C(=O)c1ccccc1)CC2,Vd,[1],0.4 L/kg
same,IC50,CYP3A4,> 50 µM
same,IC50,CYP2D6,> 50 µM
same,solubility,[13],64 µg/mL
same,AUClast,Rattus norvegicus [5],6300 ng·h/mL
O=C(O)Cn1c2c(c3cc(F)ccc31)CN(C(=O)c1cccc(Cl)c1)CC2,bioavailability,[10],64%
same,Vd,[1],0.4 L/kg
same,bioavailability,[2],23%
same,clearance,[3],5.9 mL/min/kg
same,solubility,[22],25 µg/mL
same,Activity,[7],Active
same,Activity,[8],Active
same,AUClast,Rattus norvegicus [5],6450 ng·h/mL
same,clearance,[14],11 mL/min/kg
same,AUClast,Canis familiaris,9620 ng·h/mL
CCc1ccc(-c2ccc(C(=O)N3CCc4c(c5ccccc5n4CC(=O)O)C3)cc2)cc1,clearance,[9],35 mL/min/kg
same,half-life,[11],30 min
same,bioavailability,[2],4%
same,Vd,[12],0.4 L/kg
same,solubility,[13],2 µg/mL
same,AUClast,Rattus norvegicus [15],171 ng·h/mL
O=C(O)Cn1c2c(c3cc(F)ccc31)CN(C(=O)Cc1cccc3ccccc13)CC2,solubility,[23],28 µg/mL
